Source: ChEMBL document CHEMBL1157101, “A series of alpha-heterocyclic carboxaldehyde thiosemicarbazones inhibit topoisomerase IIalpha catalytic activity” (J Med Chem, 2010)
The source made the active and inactive calls. No cut-off for these calls is given here.

How the values were obtained:
[1] = Antiproliferative activity against human MCF7/ADR cells after 72 hrs by sulforhodamine B assay; format: functional, cell-based; conditions: NCI/ADR-RES
Outline: (§1)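 Cells seeded and exposed in triplicate to graded compound concentrations for 72 h. Suspension cells read by MTT conversion to coloured product; adherent cells read by sulforhodamine B. IC50 (50% growth inhibition versus untreated control) derived by the Logit method.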

SGC-7901 = experiment: Antiproliferative activity against human SGC7901 cells after 72 hrs by sulforhodamine B assay; format: functional, cell-based; conditions: SGC-7901, 72 h; outline: as §1
HL-60 = experiment: Antiproliferative activity against human HL60 cells after 72 hrs by sulforhodamine B assay; format: functional, cell-based; conditions: HL-60, 72 h, in the assay text read “MTT assay” for “sulforhodamine B assay”; outline: as §1
HT-29 [2] = experiment: Cell cycle arrest in human HT-29 cells assessed as accumulation at G1 phase at 0.5 to 1 uM after 24 hrs by flow cytometry; format: functional, cell-based
Outline: (§2)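 HT-29 cells stained with propidium iodide; cell-cycle distribution determined by flow cytometry.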

HeLa = experiment: Antiproliferative activity against human HeLa cells after 72 hrs by sulforhodamine B assay; format: functional, cell-based; outline: as §1
HT-29 [3] = experiment: Antiproliferative activity against human HT-29 cells after 72 hrs by sulforhodamine B assay; format: functional, cell-based; conditions: HT-29, 72 h; outline: as §1
LoVo = experiment: Antiproliferative activity against human LoVo cells after 72 hrs by sulforhodamine B assay; format: functional, cell-based; outline: as §1
A549 = experiment: Antiproliferative activity against human A549 cells after 72 hrs by sulforhodamine B assay; format: functional, cell-based; conditions: A549, 72 h; outline: as §1
Bel-7402 = experiment: Antiproliferative activity against human Bel7402 cells after 72 hrs by sulforhodamine B assay; format: functional, cell-based; conditions: Bel-7402, 72 h; outline: as §1
SMMC-7721 = experiment: Antiproliferative activity against human SMMC7721 cells after 72 hrs by sulforhodamine B assay; format: functional, cell-based; conditions: SMMC-7721, 72 h; outline: as §1
K562 = experiment: Antiproliferative activity against human K562 cells after 72 hrs by sulforhodamine B assay; format: functional, cell-based; conditions: K562, 72 h; outline: as §1
A-375 = experiment: Antiproliferative activity against human A375 cells after 72 hrs by sulforhodamine B assay; format: functional, cell-based; conditions: A-375, 72 h; outline: as §1
[4] = Antiproliferative activity against human K562/A02 cells after 72 hrs by sulforhodamine B assay; format: functional, cell-based; conditions: K562/A02, 72 h, in the assay text read “MTT assay” for “sulforhodamine B assay”; outline: as §1
[5] = Antiproliferative activity against human KB/VCR cells after 72 hrs by sulforhodamine B assay; format: functional, cell-based; outline: as §1
CCRF S-180 = experiment: Antitumor activity against mouse S180 cells transplanted in Kunming mouse assessed as inhibition of tumor growth at 50 mg/kg/day, ip for 7 days; format: functional; conditions: CCRF S-180, ip, 168 h, route intraperitoneal
Outline: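 Female Kunming mice, 7 weeks old, 18-22 g, inoculated sc in the right armpit with S-180 sarcoma. Dosing began the next day, ip daily for 7 days; normal saline given iv as control. Tumours excised and weighed after treatment. Inhibitory rate (%) = (mean control tumour weight − mean treated tumour weight)/mean control tumour weight × 100.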

Mus musculus [6] = experiment: Toxicity in Kunming mouse bearing mouse S180 cells assessed as change in body weight at 50 mg/kg/day, ip for 7 days (reference value: 17.9 g); format: organism-based, CCRF S-180; parameters: route intraperitoneal; conditions: in vivo, 168 h
Outline: (§3)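 Female Kunming mice, 7 weeks old and 18-22 g, were inoculated sc in the right armpit with S-180 sarcoma. From the next day they received ip injections at the stated daily dose for 7 days, alongside a normal-saline control group. Body weight was recorded at the start and at the end of treatment.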

Mus musculus [7] = experiment: Toxicity in Kunming mouse bearing mouse S180 cells assessed as change in body weight at 25 mg/kg/day, ip for 7 days (reference value: 17.9 g); format: organism-based, CCRF S-180; parameters: route intraperitoneal; conditions: in vivo, 168 h; outline: as §3
Mus musculus [8] = experiment: Toxicity in Kunming mouse bearing mouse S180 cells assessed as change in body weight at 12.5 mg/kg/day, ip for 7 days (reference value: 17.9 g); format: organism-based, CCRF S-180; parameters: route intraperitoneal; conditions: in vivo, 168 h; outline: as §3
HT-29 [9] = experiment: Cell cycle arrest in nocodazole pretreated human HT-29 cells assessed as accumulation at M phase at 1 uM after 24 hrs; format: functional, cell-based; outline: as §2
HT-29 [10] = experiment: Cytotoxicity against human HT-29 cells after 72 hrs in presence of FeSO4; format: functional, cell-based
[11] = target: T1, DNA topoisomerase 2-alpha (Homo sapiens, UniProt P11388); experiment: Inhibition of human topoisomerase 2alpha-mediated decatenation of kDNA
T1 sequence (P11388 whole entry): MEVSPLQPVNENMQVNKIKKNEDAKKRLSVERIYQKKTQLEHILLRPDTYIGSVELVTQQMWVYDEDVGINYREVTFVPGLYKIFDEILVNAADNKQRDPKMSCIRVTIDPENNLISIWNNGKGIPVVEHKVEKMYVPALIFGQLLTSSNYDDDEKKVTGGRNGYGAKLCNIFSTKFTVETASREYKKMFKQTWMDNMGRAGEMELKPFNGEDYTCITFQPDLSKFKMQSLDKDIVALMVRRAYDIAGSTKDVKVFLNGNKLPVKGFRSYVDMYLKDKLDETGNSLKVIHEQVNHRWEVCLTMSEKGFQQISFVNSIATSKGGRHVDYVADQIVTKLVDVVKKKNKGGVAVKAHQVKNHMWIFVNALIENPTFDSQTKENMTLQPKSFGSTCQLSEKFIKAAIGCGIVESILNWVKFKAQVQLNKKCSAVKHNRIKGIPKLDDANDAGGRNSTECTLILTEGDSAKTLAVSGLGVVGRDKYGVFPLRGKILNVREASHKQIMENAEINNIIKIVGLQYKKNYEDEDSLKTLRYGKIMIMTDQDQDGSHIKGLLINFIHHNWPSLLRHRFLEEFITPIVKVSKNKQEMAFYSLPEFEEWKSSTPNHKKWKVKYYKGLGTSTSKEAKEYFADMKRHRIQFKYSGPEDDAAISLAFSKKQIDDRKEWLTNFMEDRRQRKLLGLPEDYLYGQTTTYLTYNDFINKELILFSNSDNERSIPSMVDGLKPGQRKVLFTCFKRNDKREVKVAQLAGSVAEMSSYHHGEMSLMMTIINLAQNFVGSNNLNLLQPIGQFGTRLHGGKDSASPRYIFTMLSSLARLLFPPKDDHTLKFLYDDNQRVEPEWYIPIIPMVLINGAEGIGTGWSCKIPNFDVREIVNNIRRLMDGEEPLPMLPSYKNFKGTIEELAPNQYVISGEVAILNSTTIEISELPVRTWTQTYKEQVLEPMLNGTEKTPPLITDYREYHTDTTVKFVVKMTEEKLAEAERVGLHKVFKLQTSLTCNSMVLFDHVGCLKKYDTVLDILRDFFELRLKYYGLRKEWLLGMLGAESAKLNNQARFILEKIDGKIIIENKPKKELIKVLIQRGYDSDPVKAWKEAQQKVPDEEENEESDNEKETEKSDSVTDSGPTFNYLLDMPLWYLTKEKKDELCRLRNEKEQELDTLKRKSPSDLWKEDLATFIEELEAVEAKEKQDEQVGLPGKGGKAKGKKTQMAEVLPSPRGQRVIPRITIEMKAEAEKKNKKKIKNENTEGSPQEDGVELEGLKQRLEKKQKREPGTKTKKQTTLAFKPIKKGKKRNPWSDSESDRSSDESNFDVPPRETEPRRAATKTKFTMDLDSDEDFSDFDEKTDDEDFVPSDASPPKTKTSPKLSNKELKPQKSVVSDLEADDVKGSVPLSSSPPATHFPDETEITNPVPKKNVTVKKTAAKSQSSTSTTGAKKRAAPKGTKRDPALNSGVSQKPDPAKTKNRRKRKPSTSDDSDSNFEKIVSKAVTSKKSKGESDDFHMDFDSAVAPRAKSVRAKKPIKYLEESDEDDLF

[12] = target: T1, DNA topoisomerase 2-alpha; experiment: Inhibition of human topoisomerase 2alpha-mediated relaxation of pBR322 at 25 uM
[13] = target: T1, DNA topoisomerase 2-alpha; experiment: Inhibition of human topoisomerase 2alpha-mediated decatenation of kDNA at 25 uM
[14] = target: T2, DNA topoisomerase 1 (Homo sapiens) (UniProt P11387); experiment: Inhibition of human topoisomerase 1-mediated relaxation of pBR322 at 100 uM
T2 sequence (whole entry): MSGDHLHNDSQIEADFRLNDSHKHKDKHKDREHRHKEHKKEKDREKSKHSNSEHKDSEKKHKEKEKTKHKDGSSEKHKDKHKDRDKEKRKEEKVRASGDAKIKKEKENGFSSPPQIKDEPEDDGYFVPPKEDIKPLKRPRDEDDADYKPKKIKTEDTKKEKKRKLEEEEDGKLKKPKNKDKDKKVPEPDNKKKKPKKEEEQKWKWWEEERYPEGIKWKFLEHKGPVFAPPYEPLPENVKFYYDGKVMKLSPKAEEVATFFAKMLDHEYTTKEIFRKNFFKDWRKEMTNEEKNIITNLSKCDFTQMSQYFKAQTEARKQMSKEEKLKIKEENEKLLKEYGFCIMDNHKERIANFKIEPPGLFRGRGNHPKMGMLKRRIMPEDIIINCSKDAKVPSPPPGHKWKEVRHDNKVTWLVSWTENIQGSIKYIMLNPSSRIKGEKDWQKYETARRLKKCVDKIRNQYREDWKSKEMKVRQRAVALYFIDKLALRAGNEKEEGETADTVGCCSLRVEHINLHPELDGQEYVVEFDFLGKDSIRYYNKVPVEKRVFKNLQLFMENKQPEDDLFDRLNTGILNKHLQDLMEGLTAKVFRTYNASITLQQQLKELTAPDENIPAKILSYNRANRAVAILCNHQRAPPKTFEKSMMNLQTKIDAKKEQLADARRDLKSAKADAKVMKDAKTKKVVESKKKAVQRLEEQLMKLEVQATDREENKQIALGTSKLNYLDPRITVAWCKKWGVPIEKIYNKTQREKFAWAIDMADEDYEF

[15] = target: T1, DNA topoisomerase 2-alpha; experiment: Inhibition of topoisomerase-2 alpha in human HL60/MX2 cells assessed as antagonization of etoposide-mediated enzyme-DNA cleavage complex at 100 uM; format: cell-based
[16] = target: T1, DNA topoisomerase 2-alpha; experiment: Inhibition of human topoisomerase 2alpha binding to pBR322 DNA binding by electrophoretic mobility shift assay
Outline: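 Electrophoretic mobility shift assay. 0.2 μg supercoiled pBR322 with 200 nM human Topo IIα, ± compound, 10 min at 37 °C. Separated 90 min on 1% agarose containing 0.5 μg/mL ethidium bromide in TAE.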

[17] = target: T1, DNA topoisomerase 2-alpha; experiment: Binding affinity to human topoisomerase 2 alpha ATPase domain
Outline: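 Surface plasmon resonance. Human Topo IIα ATPase domain immobilised on CM5 chips after activation of surface carboxyl groups. Serial compound dilutions flowed over the chip and sensorgrams recorded. KD obtained by steady-state affinity fitting.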

HT-29 [18] = experiment: Inhibition of DNA synthesis in human HT-29 cells measured at 0.25 to 1 uM by BrdU incorporation assay; format: functional, cell-based
Outline: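 HT-29 cells; DNA synthesis measured by BrdU incorporation with flow detection.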

`CN(C)C(=S)N/N=C/c1ccc2ccccc2n1` gave an IC50 [1] of 0.2 µM, an IC50 (SGC-7901) of 0.03 µM and an IC50 (HL-60) of 0.05 µM. For the same compound, the Activity (HT-29 [2]) was “Active”, the IC50 (HeLa) was 0.09 µM and the IC50 (HT-29 [3]) was 0.02 µM. It also gave an IC50 (LoVo) of 0.06 µM, an IC50 (A549) of 0.45 µM and an IC50 (Bel-7402) of 0.18 µM. The IC50 (SMMC-7721) was 0.24 µM, the IC50 (K562) was 0.06 µM and the IC50 (A-375) was 0.02 µM. For the same compound, the IC50 [4] was 0.06 µM, the IC50 [5] was 0.3 µM and the inhibition in vivo at 50 mg/kg/day (CCRF S-180) was 76.7%. For the same compound, the Activity (Mus musculus [6]) was 20 g, the Activity (Mus musculus [7]) was 23.9 g and the Activity (Mus musculus [8]) was 29 g. For the same compound, the Activity (HT-29 [9]) was “Active”, the inhibition (HT-29 [10]) was “Active” and the inhibition [11] was “Dose-dependent effect”. For the same compound, the inhibition [12] was “inactive”, the inhibition [13] was “Active” and the inhibition [14] was “Active”. For the same compound, the inhibition [15] was “Active”, the inhibition [16] was “inactive” and the Kd [17] was 18.3 µM. For the same compound, the inhibition (HT-29 [18]) was “Dose-dependent effect”.
